Assay results gathered from unrelated publications.
Compare with care: the assays were run in different laboratories.
Target: D(2) dopamine receptor (DRD2, Homo sapiens, UniProt P14416)

O=C1c2ccccc2CCN1CCCCN1CCN(c2cccc(Cl)c2Cl)CC1
Ki (ligand displacement, radioligand): 14 nM

FC(F)(F)c1nc2cc(OCCCCN3CCN(c4cccc(Cl)c4Cl)CC3)ccc2s1
EC50 (cAMP, agonist, luciferase): 140 nM

O=C1c2ccccc2CCN1CCCCN1CCN(c2ccccn2)CC1
Ki (ligand displacement, radioligand): 805 nM

CNC(=O)[C@@]12C[C@@H]1[C@@H](n1cnc3c(NC)nc(C#Cc4cccs4)nc31)[C@H](O)[C@@H]2O
Ki (cell-free assay, radioligand): > 10000 nM

CCN(CC)c1ccc(C2Nc3ccc(C(=O)c4ccccc4)cc3NC3=C2C(=O)CC(C)(C)C3)cc1 (centres unmarked)
Ki (cell-free assay, radioligand): > 10000 nM

Oc1cccc(CCC2=NCCN2CCc2ccccc2)c1
Ki (ligand displacement, radioligand): > 10000 nM

COc1ccc2c(c1)C(=O)N(CCCN1CCN(c3ccccc3OC)CC1)C2
Ki (ligand displacement, radioligand): 1500 nM

CCCCN1CCC(COC(=O)c2ccc(N)c(OCF)c2)CC1
Ki (cell-free assay, radioligand): > 10000 nM

CC(C)c1nc2cc(OCCCCN3CCN(c4cccc5c4OCCN5)CC3)ccc2s1
EC50 (β-arrestin recruitment, agonist): 16 nM

Oc1cccc(CCC2=NCCN2Cc2ccccc2)c1
Ki (ligand displacement, radioligand): > 10000 nM

CCOCc1nc(O)c(-c2nnc(Cc3ccc(Cl)cn3)o2)c(O)c1-c1c(OC)cccc1OC
IC50 (ligand displacement, radioligand): > 30000 nM

CCO[C@H]1CCN(Cc2c(OC)cc(C)c3[nH]ccc23)[C@H](c2ccc(C(=O)O)cc2)C1
Kd (cell-free assay): > 30000 nM

COc1ccc(CCC2=NCCN2CCc2ccccc2)cc1
Ki (ligand displacement, radioligand): > 10000 nM

CCc1nc2cc(OCCCCN3CCN(c4cccc(Cl)c4Cl)CC3)ccc2s1
EC50 (cAMP, agonist, luciferase): 98 nM
